The results in this text go back to ChEMBL document CHEMBL1134379, “Covalently induced activation of the delta opioid receptor by a fluorogenic affinity label, 7'-(phthalaldehydecarboxamido)naltrindole (PNTI)” (J Med Chem, 2001).

pIC50, pKi: −log10 of the molar value.

As usually defined, the pKi is the negative decadic logarithm of the Ki, by convention in mol/L. As usually defined, the pIC50 is the negative decadic logarithm of the IC50, by convention in mol/L. High values mean a small IC50, low ones a large IC50.

Test [1] concerns the target T1, Delta-type opioid receptor (Homo sapiens, UniProt P41143). The experiment in a line: Irreversible binding to delta receptor after pretreatment with naloxone (1 uM) at 20 nM of the compound.
Test [2] concerns the target T1, Delta-type opioid receptor. The experiment in a line: Irreversible binding to delta receptor before pretreatment with naloxone (1 uM) at 20 nM of the compound.
In test [3] the target is T1, Delta-type opioid receptor. As to the kind of experiment: Irreversible binding to delta receptor before pretreatment with naloxone (1 uM) at 1 uM of the compound.
Test [4] concerns the target T1, Delta-type opioid receptor. The experiment in a line: Irreversible binding to delta receptor after pretreatment with naloxone (1 uM) at 1 uM of the compound.
The target in test [5] is T1, Delta-type opioid receptor. The experiment in a line: Irreversible binding to delta receptor before pretreatment with naloxone (1 uM) at 1 uM.
The target of test [6] is T1, Delta-type opioid receptor. The experiment in a line: Binding affinity towards delta-opioid receptor from CHO cells. In kind it is cell-based, Cricetulus griseus.
Test [7] concerns the target Kappa-type opioid receptor (Homo sapiens, UniProt P41145). The experiment in a line: Binding affinity towards opioid receptor kappa 1 from CHO cells. In kind it is cell-based, Cricetulus griseus.
Test [8] addresses Mu-type opioid receptor (Homo sapiens, UniProt P35372). The experiment in a line: Binding affinity towards mu-opioid receptor from CHO cells. Type of test: cell-based, Cricetulus griseus.
For test [9], the species on record is Mus musculus. As to the kind of experiment: Agonist activity in mouse vas deferens (MVD) assay. Type of test: functional, organism-based. Put shortly:
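Electrically stimulated mouse vas deferens preparation. The compound's inhibition of the twitch was measured and the IC50 was derived from the concentration–effect curve.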

In test [10] the test system is Mus musculus. As to the kind of experiment: Antinociceptive activity by mouse tail-flick antinociceptive assay after icv administration in mouse. Type of test: functional.

T1 sequence (P41143 whole entry): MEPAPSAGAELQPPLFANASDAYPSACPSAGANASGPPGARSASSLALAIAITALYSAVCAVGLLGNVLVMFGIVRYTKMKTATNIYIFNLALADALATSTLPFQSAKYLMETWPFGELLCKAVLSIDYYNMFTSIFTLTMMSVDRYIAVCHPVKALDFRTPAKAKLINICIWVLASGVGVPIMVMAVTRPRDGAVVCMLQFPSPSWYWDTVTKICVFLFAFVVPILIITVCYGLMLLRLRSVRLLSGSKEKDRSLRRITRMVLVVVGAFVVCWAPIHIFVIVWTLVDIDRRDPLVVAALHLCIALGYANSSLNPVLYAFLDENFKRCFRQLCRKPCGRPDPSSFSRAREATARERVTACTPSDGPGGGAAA
Mu-type opioid receptor, sequence (P35372 whole entry): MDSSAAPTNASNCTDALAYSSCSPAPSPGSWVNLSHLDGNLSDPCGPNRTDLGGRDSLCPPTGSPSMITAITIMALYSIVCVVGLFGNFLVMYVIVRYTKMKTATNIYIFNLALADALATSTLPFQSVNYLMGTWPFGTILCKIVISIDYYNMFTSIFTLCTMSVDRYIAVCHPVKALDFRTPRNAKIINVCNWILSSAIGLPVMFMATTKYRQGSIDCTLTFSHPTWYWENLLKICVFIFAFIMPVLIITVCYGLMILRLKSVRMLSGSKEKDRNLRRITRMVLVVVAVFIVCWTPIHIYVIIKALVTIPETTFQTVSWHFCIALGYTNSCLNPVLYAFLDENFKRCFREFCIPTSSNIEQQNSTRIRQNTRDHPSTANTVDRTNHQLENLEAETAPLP
Kappa-type opioid receptor, sequence (P41145 whole entry): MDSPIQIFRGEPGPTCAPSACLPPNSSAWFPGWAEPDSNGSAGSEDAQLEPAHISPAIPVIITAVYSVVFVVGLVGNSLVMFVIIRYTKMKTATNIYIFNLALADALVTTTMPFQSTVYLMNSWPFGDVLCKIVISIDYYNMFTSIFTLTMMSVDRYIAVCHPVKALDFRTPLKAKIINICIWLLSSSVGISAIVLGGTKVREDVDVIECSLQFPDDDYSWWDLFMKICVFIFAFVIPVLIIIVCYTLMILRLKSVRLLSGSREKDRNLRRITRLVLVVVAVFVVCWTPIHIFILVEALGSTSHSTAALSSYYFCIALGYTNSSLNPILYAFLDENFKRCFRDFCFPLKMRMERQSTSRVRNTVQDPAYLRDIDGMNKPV

For `O=C(Nc1cccc2c3c([nH]c12)C1Oc2c(O)ccc4c2[C@@]12CCN(CC1CC1)[C@H](C4)[C@]2(O)C3)c1ccccc1` (stereo partly drawn), the Binding in test [1] stood at 70%; in [2], 42%; in test [3], 7%; in test [4], 20%.
As to `O=Cc1ccc(C(=O)Nc2cccc3c4c([nH]c23)C2Oc3c(O)ccc5c3[C@@]23CCN(CC2CC2)[C@H](C5)[C@]3(O)C4)cc1C=O` (stereo partly drawn), the Binding in [1] was found to be 28%; in test [5], 3%; in test [2] it was 30%; in test [4] it was 10%. Also, the pKi was 8.72 in [6], 7.70 in test [7] and 7.83 in [8]. This molecule also gave a pIC50 in test [9] of 9.92. Moreover, in [10], the ED50 was found to be 2.06 nM.
